RanGTP-Imp inh: disruptors of Ran-importin-beta complex formation – biochemical, FRET, CFP-Ran, YFP-importin-beta, homogeneous, primary screen; inhibition, % (test concentration not listed); cell-free CFP-Ran/YFP-importin-beta FRET ratio; AID 2216; 300,000 compounds, 1.1% hits;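 active = more than half of the replicate wells show a fall in the fluorescence ratio signal beyond about 16%, limit read from the data, passing the limit was not always enough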;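 also: 0% = DMSO wells and 100% = Ran loaded with GDP instead of GTP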
p97 inhibitor: human p97 ATPase inhibition | 220,000 compounds, 0.42% hits | recombinant p97 ATPase, Kinase-Glo ATP luminescence, 3 h | inhibition, % at 8 µM | P55072; in the data active = inhibition above about 15%;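 also: 0% = DMSO vehicle and 100% = wells lacking enzyme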
Runt-SMMHC FRET: blocks binding of human RUNX1 Runt domain to CBFb-SMMHC | Cerulean-Runt/Venus-CBFb-SMMHC FRET ratio 530/480, 1 h | inhibition, % at 20 µM | 220,000 compounds, 0.74% hits | AID 1434;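 active = mean inhibition across duplicate retests at 20 µM reaching about 50%, limit read from the data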;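 also: 0% = DMSO wells and 100% = wells with excess untagged CBFb-SMMHC; inhibitors lower the FRET ratio by blocking Runt binding to CBFb-SMMHC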
Runt-CBFb FRET: blocks binding of human RUNX1 Runt domain to CBFb; Q01196+Q13951; Cerulean-Runt/Venus-CBFb FRET ratio 530/480, 1 h; inhibition, % at 20 µM; 220,000 compounds, 0.46% hits; AID 1496;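 active = inhibition over about 50% at 20 µM in the single-dose screen, limit read from the data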;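 also: 0% = DMSO wells and 100% = excess unlabeled CBFb competitor control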
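Measured by: fluorescence energy transfer, 422 nm excitation, 530/480 nm emission; test system: Cerulean-tagged RUNX1 Runt domain (FRET donor) fusion protein; buffer or medium: Tris pH 7.5 buffer with BSA; compound: one dose, 20 µM compound, 1% DMSO; times: two 1 h room-temperature incubations shielded from light; benchmarks: unlabeled CBFb 5 µM, positive control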
Hck Nef HTS: blocks Nef-activated human Hck kinase; P08631; Recombinant Hck-YEEI plus Nef, Z-Lyte FRET kinase assay; inhibition, % at 20 µM; 220,000 compounds, 0.68% hits; AID 463187;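 active = Hck-Nef kinase inhibition above about 50%, limit read from the data; inactive = inhibition below that limit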;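 also: 0% = DMSO with Hck plus Nef and 100% = Hck alone without Nef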
Target sequence (P08631 whole entry, looked up): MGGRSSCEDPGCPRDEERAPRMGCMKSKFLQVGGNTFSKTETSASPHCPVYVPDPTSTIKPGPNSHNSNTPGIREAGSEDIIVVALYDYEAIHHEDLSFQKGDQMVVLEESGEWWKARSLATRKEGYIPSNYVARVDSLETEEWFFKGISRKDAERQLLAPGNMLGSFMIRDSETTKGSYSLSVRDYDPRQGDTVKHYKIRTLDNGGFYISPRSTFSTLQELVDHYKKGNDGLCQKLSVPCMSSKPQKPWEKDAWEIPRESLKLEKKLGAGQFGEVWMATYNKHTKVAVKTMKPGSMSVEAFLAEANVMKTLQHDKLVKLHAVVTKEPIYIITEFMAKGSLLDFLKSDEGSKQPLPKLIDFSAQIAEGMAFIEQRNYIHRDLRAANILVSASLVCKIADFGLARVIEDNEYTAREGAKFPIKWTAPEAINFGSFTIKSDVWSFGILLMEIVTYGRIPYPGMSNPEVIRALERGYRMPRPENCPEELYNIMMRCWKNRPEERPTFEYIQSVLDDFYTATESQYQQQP
Tb hexokinase: T. brucei hexokinase 1 inhibition. recombinant TbHK1, G6PDH-coupled NADH A340. 220,000 compounds, 0.11% hits. inhibition, % at 10 µM;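 active = inhibition of 50% or more in the single-dose primary screen; inactive = inhibition below 50%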
YIC counter: counter-screen for RanGTP-importin-beta inhibitors: YIC FRET probe; shares compounds with RanGTP-Imp inh; Purified YIC probe, intramolecular FRET ratio YFP/CFP; IC50, µM; 1,000 compounds, 40% hits;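 active = fitted half-maximal inhibitory concentration no more than tenfold above the top dose tested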
Active calls of the source: *; / = no result given. Compounds with a hit are over-represented: about 2.1% of the library has one in this group of screens.

SMILES	RanGTP-Imp inh	p97 inhibitor	Runt-SMMHC FRET	Runt-CBFb FRET	Hck Nef HTS	Tb hexokinase	YIC counter
CCCSc1nnc(-c2c[nH]c3ccccc23)n1CC	17*	6	4	1	3	-1	>50
Cc1cc(C)nc(NC=C2C(=O)OC(C)(C)OC2=O)n1	0	2	1	2	8	-23	/
COc1ccc(-c2csc3ncnc(N4CCN(c5ccc(OC)cc5)CC4)c23)cc1	22*	/	/	/	/	/	>50
O=C(COc1cccc(NC(=O)c2ccco2)c1)c1ccccc1	0	7	0	-2	0	4	/
Cc1nnc(NC(=O)c2c(-c3ccccc3)noc2C)s1	2	3	-4	0	2	3	/
COc1ccc2ccccc2c1/C=N/NC(=O)c1ccc([N+](=O)[O-])cc1	-3	/	/	/	/	/	/
Cc1cccc(-n2c(C)cc(/C=C3\C(=N)N4N=C(CC(C)C)SC4=NC3=O)c2C)c1	26*	9	9	-22	5	34	>50
N=C1/C(=C\c2ccc(-c3cc(Cl)cc(Cl)c3)o2)C(=O)N=C2SC=C(c3ccccc3)N12	4	7	-27	-6	5	20	/
COc1ccc(CNC(=O)CCCCCNC(=O)N2CCn3c2nc2ccccc23)cc1	3	/	/	/	/	/	/
COc1cc2c(cc1OC)CN(Cc1ccccc1)CC2	18*	/	/	/	/	/	>50
CC(NCc1cccs1)C(=O)NC1CCCCC1 (stereo unspecified)	17*	7	0	0	16	0	>50
O=C(c1nc2ccc(Cl)cn2c1CNCCn1ccnc1)N1CCCCCCC1	-2	6	4	1	14	-2	/
CN(C)/C=C/C(=O)/C=C/c1ccc(Cl)cc1	22*	4	1	0	3	-29	>50
COc1ccc2c(CC#N)c[nH]c2c1	31*	4	-6	-1	1	2	>50
COC(=O)/C(=N\Nc1ccccc1)Sc1nnc(-c2ccc(OC)cc2)n1C	3	6	2	2	0	-9	/
O=C(CN1C2CCCC1CC(NC(=O)c1ccccc1)C2)Nc1ccccc1C(F)(F)F (stereo unspecified)	1	/	/	/	/	/	/
COc1ccc(CNc2ncnc3c2[nH]c2cc(OC)c(OC)cc23)cc1	2	10	-2	0	13	-16	/
COc1ccc(NC(=O)/C=C/c2ccc(Br)o2)cn1	7	3	4	14	23	-25	/
CCOCCCNC(=O)NC(=O)CN1CCN(S(=O)(=O)c2ccc3c(c2)OCCO3)CC1	19*	3	2	1	-9	0	>50
CC(C)(C)c1nc(SCC(=O)c2ccccc2)c2ccccc2n1	-1	-1	16	14	13	10	/
COc1cc2ncnc(NCc3ccccc3C)c2cc1OC	-4	-1	2	-2	25	-5	/
O=C(c1ccc(Br)cc1)c1cc2ccc(O)cc2oc1=O	33*	/	/	/	/	/	20*
CCCc1cc(=O)oc2c(C)c(O[C@@H]3O[C@H](CO)[C@@H](O)[C@H](O)[C@H]3O)ccc12	1	/	/	/	/	/	/
COC(=O)c1sc2nc(N3CCCCC3)c3c(c2c1N)CC(C)(C)N(C)C3	/	2	/	/	1	-16	/
Cc1cc(/C=N/Nc2ccc([N+](=O)[O-])cn2)c(C)n1-c1ccccc1	-2	1	-9	-5	0	-4	/
SMILES	RanGTP-Imp inh	p97 inhibitor	Runt-SMMHC FRET	Runt-CBFb FRET	Hck Nef HTS	Tb hexokinase	YIC counter
N#CCSc1nnc(Cc2cccc3ccccc23)n1C1CCCCC1	1	-2	-2	0	2	-12	/
COC(=O)c1c(NC(=O)c2ccc([N+](=O)[O-])o2)sc2c1CCN(C(C)C)C2	16*	/	/	/	/	/	>50
Cc1cccc(Oc2nc3ccccn3c(=O)c2/C=C(\C#N)C(=O)NC2CCS(=O)(=O)C2)c1 (stereo unspecified)	27*	3	81*	4	11	-11	48*
CCCCn1c(N)c(N(CCOC)C(=O)CN2c3ccccc3CC2C)c(=O)[nH]c1=O (stereo unspecified)	38*	-3	31	33	17	6	>50
CCCc1ccc(OCC(O)CN2CCN(c3ccccn3)CC2)cc1 (stereo unspecified)	3	/	/	/	/	/	/
Cc1ccc(S(=O)(=O)N2CCCN(c3nc4cc(C)ccc4cc3C#N)CC2)cc1	32*	-1	48	8	0	-4	28*
C=CCn1cc(-c2ccccc2)cc(C#N)c1=O	-7	-1	6	2	3	-19	/
CN1OC(c2ccccc2)=C(CO)C1c1ccccc1 (stereo unspecified)	2	3	-1	-1	1	-1	/
COc1ccc(CNc2ccc3c(c2)ncn3-c2ccccc2OC)cc1	29*	1	7	6	-1	4	>50
Oc1ccc(-c2[nH]ncc2-c2cccc3cccnc23)c(O)c1	17*	5	2	0	0	2	>50
CCCN(CCO)Cc1cccc(Br)c1	20*	-5	-4	-1	-9	3	>50
CC1(C)Cc2c(ccc3ccccc23)C(=O)N1	-1	-1	2	0	2	0	/
COc1ccc(-c2cc(C)no2)cc1S(=O)(=O)N1CCCN(Cc2ccccc2Cl)C1	0	/	/	/	/	/	/
N#Cc1c(N)[nH]c(=S)c(C#N)c1-c1ccccc1	31*	6	62	39	3	-20	>50
O=C(N/N=C/c1ccccc1)C(O)c1ccccc1 (stereo unspecified)	-1	/	/	/	/	/	/
CC1CCC(NC(=O)CC(NC(N)=O)c2ccccc2Cl)CC1 (stereo unspecified)	7	/	/	/	/	/	/
COc1ccc(C(=O)NCCNc2nc3c(C)cccc3cc2C#N)cc1	36*	/	/	/	/	/	18*
CC(=O)N1CCC(N(CCN2CCOCC2)C(=S)Nc2c(C)cccc2C)CC1	-2	-3	3	0	1	29	/
CCS(=O)(=O)c1ccc(S(=O)(=O)CC)s1	36*	0	0	-1	1	1	>50
COC(=O)C1=C(O)/C(=C\c2cc(C)n(-c3ccccc3C)c2C)N=C1C	20*	-6	16	10	16	-27	44*
S=c1[nH]nc(C2CCCCC2)n1Cc1ccccc1	-1	4	5	4	24	-2	/
O=C(CN1C2CCCC1CC(NC(=O)c1ccco1)C2)Nc1ccccc1C(F)(F)F (stereo unspecified)	17*	2	2	-8	6	0	>50
O=C(Nc1ccc([N+](=O)[O-])cc1)Nc1ccc(N2CCOCC2)c2nonc12	-4	6	2	6	21	-9	/
COc1ccccc1-c1nn2c(-c3ccccc3Cl)nnc2s1	/	/	3	-2	/	/	/

From PubChem
